Measurements: ChEMBL document CHEMBL2424551, “Synthesis, in vitro evaluation and molecular modelling of naphthalimide analogue as anticancer agents” (2013)

Assays:
Type in all cases: functional
[1] = tested on: COLO 205; experiment: Growth inhibition of human COLO205 cells at 10 uM after 48 hrs by SRB assay; details: COLO 205, 48 h, read-out: GI
Procedure, shortened: (§1)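 Cells grown in RPMI 1640 with 5% FBS and 2 mM L-glutamine, plated at 5000–40,000 cells/well by doubling time and preincubated 24 h (37 °C, 5% CO2); a time-zero plate is TCA-fixed. Single dose added, then 48 h incubation. Fixed with cold TCA, stained with 0.4% SRB, dye solubilized in 10 mM Tris base, absorbance at 515 nm; percent growth vs time-zero and untreated control.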

[2] = tested on: HOP-92; experiment: Growth inhibition of human HOP92 cells at 10 uM after 48 hrs by SRB assay; details: HOP-92, 48 h, read-out: GI; procedure, shortened: as §1
[3] = tested on: MOLT-4; experiment: Growth inhibition of human MOLT4 cells at 10 uM after 48 hrs by SRB assay; details: MOLT-4, 48 h, read-out: GI; procedure, shortened: as §1
[4] = tested on: HL-60(TB); experiment: Growth inhibition of human HL-60(TB) cells at 10 uM after 48 hrs by SRB assay; details: HL-60, 48 h, read-out: GI
Procedure, shortened: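 Single-concentration pass across the 60-line panel in RPMI 1640 with 5% FBS. Cells preincubated 24 h, then exposed 48 h at 37 °C, 5% CO2. Read by SRB staining with absorbance at 515 nm. Percent growth is taken relative to time-zero and untreated controls and reported as percent growth inhibition (GI %).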

[5] = tested on: MDA-MB-231; experiment: Growth inhibition of human MDA-MB-231 cells at 10 uM after 48 hrs by SRB assay; details: MDA-MB-231, 48 h, read-out: GI; procedure, shortened: as §1
[6] = tested on: DU-145; experiment: Growth inhibition of human DU145 cells at 10 uM after 48 hrs by SRB assay; details: DU-145, 48 h, read-out: GI; procedure, shortened: as §1
[7] = tested on: UO-31; experiment: Growth inhibition of human UO31 cells at 10 uM after 48 hrs by SRB assay; details: UO-31, 48 h, read-out: GI
Procedure, shortened: (§2)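 NCI 60-cell-line screen with a single 10 µM dose. Cells are grown in RPMI 1640 with 5% FBS and 2 mM L-glutamine, plated at 5000–40,000 cells/well according to doubling time, and preincubated 24 h at 37 °C, 5% CO2; time-zero plates are TCA-fixed at that point. Drug exposure is 48 h. Adherent cells are fixed with cold TCA, stained with 0.4% SRB in 1% acetic acid and read at 515 nm. Percent growth is calculated relative to time-zero and untreated controls and reported as GI%.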

[8] = tested on: ACHN; experiment: Growth inhibition of human ACHN cells at 10 uM after 48 hrs by SRB assay; details: read-out: GI; procedure, shortened: as §1
[9] = tested on: CAKI-1; experiment: Growth inhibition of human Caki1 cells at 10 uM after 48 hrs by SRB assay; details: CAKI-1, 48 h, read-out: GI; procedure, shortened: as §1
[10] = tested on: 786-0; experiment: Growth inhibition of human 786-0 cells at 10 uM after 48 hrs by SRB assay; details: 786-0, 48 h, read-out: GI; procedure, shortened: as §1
[11] = Growth inhibition of human NCI-ADR-RES cells at 10 uM after 48 hrs by SRB assay; details: read-out: GI; procedure, shortened: as §1
[12] = tested on: OVCAR-8; experiment: Growth inhibition of human OVCAR8 cells at 10 uM after 48 hrs by SRB assay; details: OVCAR-8, 48 h, read-out: GI; procedure, shortened: as §1
[13] = tested on: IGROV-1; experiment: Growth inhibition of human IGROV1 cells at 10 uM after 48 hrs by SRB assay; details: IGROV-1, 48 h, read-out: GI; procedure, shortened: as §1
[14] = tested on: SK-MEL-28; experiment: Growth inhibition of human SK-MEL-28 cells at 10 uM after 48 hrs by SRB assay; details: SK-MEL-28, 48 h, read-out: GI; procedure, shortened: as §1
[15] = tested on: MDA-MB-435; experiment: Growth inhibition of human MDA-MB-435 cells at 10 uM after 48 hrs by SRB assay; details: MDA-MB-435, 48 h, read-out: GI; procedure, shortened: as §1
[16] = tested on: M14; experiment: Growth inhibition of human M14 cells at 10 uM after 48 hrs by SRB assay; details: M14, 48 h, read-out: GI; procedure, shortened: as §1
[17] = tested on: LOX IMVI; experiment: Growth inhibition of human LOXIMVI cells at 10 uM after 48 hrs by SRB assay; details: read-out: GI; procedure, shortened: as §1
[18] = tested on: SF-539; experiment: Growth inhibition of human SF539 cells at 10 uM after 48 hrs by SRB assay; details: SF-539, 48 h, read-out: GI; procedure, shortened: as §1
[19] = tested on: SF-268; experiment: Growth inhibition of human SF268 cells at 10 uM after 48 hrs by SRB assay; details: SF-268, 48 h, read-out: GI; procedure, shortened: as §1
[20] = tested on: HT-29; experiment: Growth inhibition of human HT-29 cells at 10 uM after 48 hrs by SRB assay; details: HT-29, 48 h, read-out: GI; procedure, shortened: as §1
[21] = tested on: UACC-257; experiment: Growth inhibition of human UACC257 cells at 10 uM after 48 hrs by SRB assay; details: UACC-257, 48 h, read-out: GI; procedure, shortened: as §2
[22] = tested on: SK-MEL-2; experiment: Growth inhibition of human SK-MEL-2 cells at 10 uM after 48 hrs by SRB assay; details: SK-MEL-2, 48 h, read-out: GI; procedure, shortened: as §1
[23] = tested on: SF-295; experiment: Growth inhibition of human SF295 cells at 10 uM after 48 hrs by SRB assay; details: SF-295, 48 h, read-out: GI; procedure, shortened: as §1

Structure (SMILES) | inhibition of growth at 10 µM [1] | inhibition of growth at 10 µM [2] | inhibition of growth at 10 µM [3] | inhibition of growth at 10 µM [4] | inhibition of growth at 10 µM [5] | inhibition of growth at 10 µM [6] | inhibition of growth at 10 µM [7] | inhibition of growth at 10 µM [8] | inhibition of growth at 10 µM [9] | inhibition of growth at 10 µM [10] | inhibition of growth at 10 µM [11] | inhibition of growth at 10 µM [12] | inhibition of growth at 10 µM [13] | inhibition of growth at 10 µM [14] | inhibition of growth at 10 µM [15] | inhibition of growth at 10 µM [16] | inhibition of growth at 10 µM [17] | inhibition of growth at 10 µM [18] | inhibition of growth at 10 µM [19] | inhibition of growth at 10 µM [20] | also measured
O=c1c2cccc3c(Nc4c(F)cccc4F)ccc(c32)c2nc3ccccc3n12 | < 20% | 35.8% | 25.9% | < 20% | < 20% | < 20% | 49.4% | < 20% | 38% | < 20% | < 20% | < 20% | 46.6% | < 20% | < 20% | < 20% | < 20% | < 20% | < 20% | < 20% | 
O=c1c2cccc3c(Nc4ccc(F)cc4)ccc(c32)c2nc3ccccc3n12 | < 20% | 46.8% | < 20% | < 20% | 29.1% | < 20% | 50.8% | < 20% | 20.1% | < 20% | < 20% | < 20% |  | < 20% | < 20% | < 20% | < 20% | < 20% | < 20% | < 20% | inhibition of growth at 10 µM [21]: < 20%; inhibition of growth at 10 µM [22]: < 20%; inhibition of growth at 10 µM [23]: < 20%
O=c1c2cccc3c(Nc4ccccn4)ccc(c32)c2nc3ccccc3n12 | 29% | 45.1% | 38.2% | 37.7% | 29.4% | < 20% | 53.5% | 23.9% | 48.2% | < 20% | 25.4% | 24.6% | 43.4% | < 20% | < 20% | < 20% | 30.4% | < 20% | < 20% | 35.4% | 
O=c1c2cccc3c(Nc4ccc(Br)cn4)ccc(c32)c2nc3ccccc3n12 | < 20% | 37.6% | < 20% | < 20% | 33.8% | < 20% | 47.9% | < 20% | < 20% | < 20% | < 20% | < 20% | 51.1% | 27.1% | < 20% | < 20% | < 20% | < 20% | < 20% | < 20% | inhibition of growth at 10 µM [21]: < 20%; inhibition of growth at 10 µM [22]: < 20%; inhibition of growth at 10 µM [23]: < 20%
O=c1c2cccc3c(NC4CCCCC4)ccc(c32)c2nc3ccccc3n12 | 24.4% | 51.5% | 50.2% | 37.4% | < 20% | < 20% | 58.6% | 27.1% | 52.8% | < 20% | < 20% | < 20% | 58.8% | < 20% | < 20% | < 20% | 26.6% | < 20% | < 20% | 23.1% | 
O=c1c2cccc3c(NCCO)ccc(c32)c2nc3ccccc3n12 | < 20% | 40% | < 20% | < 20% | < 20% | < 20% | 38.3% | < 20% | < 20% | < 20% | < 20% | < 20% | 63.5% | < 20% | < 20% | < 20% | < 20% | < 20% | < 20% | < 20% | inhibition of growth at 10 µM [21]: < 20%; inhibition of growth at 10 µM [22]: < 20%; inhibition of growth at 10 µM [23]: < 20%
CCCCNc1ccc2c3c1cccc3c(=O)n1c3ccccc3nc21 | < 20% | 38.8% | 30.6% | 36.6% | 20.2% | < 20% | 41.4% | < 20% | 56.8% | < 20% | < 20% | < 20% | 58.2% | < 20% | < 20% | < 20% | 24.1% | < 20% | < 20% | < 20% | 
